Most compounds without a hit are left out; they make up all but 3.5% or so of the library.
Cneo AK release: Cryptococcus neoformans lysis via adenylate kinase release. C. neoformans lysis, adenylate kinase release luminescence, 4 h; normalised: neutral wells 0, clomiphene wells 100. lysis activity, % at 15 µM. 0.2% of 360,000 active. AID 651654;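 active = mean lysis activity across replicates of at least 80%, whatever share of replicates individually reach that level; inactive = mean lysis activity below 80%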
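read-out = cell lysis signal | test system = log-phase Cryptococcus neoformans yeast cells | input = cells at 5 × 10^6 per mL | medium = fresh YPD growth medium | signal = luminescent adenylate kinase detection reagent | timing = 4 h at 37 °C static, read 1 h later | dosing = single dose | controls = Clomiphene as positive lysis control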
Wnt bcat act: activators of Wnt/beta-catenin signaling; Wnt/beta-catenin reporter cell assay, activator, plate reader; activation, % at 9.35 µM; 1.2% of 300,000 active; AID 743398; in the data active = activation above about 30%, passing the limit was not always enough; inconclusive = no clear call, values can overlap the other calls;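 also: 0% = neutral control wells and 100% = positive control wells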
esBAF inh: blocks esBAF chromatin remodeling in mouse ES cells | Bmi1-luciferase knock-in reporter, 24 h; 100% = twice the neutral-well signal | reporter increase, % at 12.5 µM | 2% of 350,000 active | AID 602393; in the data active = activation above about 40%; inconclusive = no clear call, values can overlap the other calls;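 also: 0% = median of the plate's neutral control wells and 100% = double that signal; a rise in the Bmi1 reporter signal indicates esBAF inhibition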
ERAP1 inh: inhibitors of human ERAP1 aminopeptidase; Q9NZ08; recombinant ERAP1, Leu-AMC fluorescence, 60 min; inhibition, % at 10.7 µM; 0.15% of 340,000 active; AID 652197;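 active = mean replicate inhibition of at least 30%, or all replicates individually reaching that 30% level; inactive = mean below 30% and not every replicate reaching it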;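 also: 0% = neutral control wells and 100% = L-leucinethiol positive control wells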
Target sequence (Q9NZ08 whole entry, looked up): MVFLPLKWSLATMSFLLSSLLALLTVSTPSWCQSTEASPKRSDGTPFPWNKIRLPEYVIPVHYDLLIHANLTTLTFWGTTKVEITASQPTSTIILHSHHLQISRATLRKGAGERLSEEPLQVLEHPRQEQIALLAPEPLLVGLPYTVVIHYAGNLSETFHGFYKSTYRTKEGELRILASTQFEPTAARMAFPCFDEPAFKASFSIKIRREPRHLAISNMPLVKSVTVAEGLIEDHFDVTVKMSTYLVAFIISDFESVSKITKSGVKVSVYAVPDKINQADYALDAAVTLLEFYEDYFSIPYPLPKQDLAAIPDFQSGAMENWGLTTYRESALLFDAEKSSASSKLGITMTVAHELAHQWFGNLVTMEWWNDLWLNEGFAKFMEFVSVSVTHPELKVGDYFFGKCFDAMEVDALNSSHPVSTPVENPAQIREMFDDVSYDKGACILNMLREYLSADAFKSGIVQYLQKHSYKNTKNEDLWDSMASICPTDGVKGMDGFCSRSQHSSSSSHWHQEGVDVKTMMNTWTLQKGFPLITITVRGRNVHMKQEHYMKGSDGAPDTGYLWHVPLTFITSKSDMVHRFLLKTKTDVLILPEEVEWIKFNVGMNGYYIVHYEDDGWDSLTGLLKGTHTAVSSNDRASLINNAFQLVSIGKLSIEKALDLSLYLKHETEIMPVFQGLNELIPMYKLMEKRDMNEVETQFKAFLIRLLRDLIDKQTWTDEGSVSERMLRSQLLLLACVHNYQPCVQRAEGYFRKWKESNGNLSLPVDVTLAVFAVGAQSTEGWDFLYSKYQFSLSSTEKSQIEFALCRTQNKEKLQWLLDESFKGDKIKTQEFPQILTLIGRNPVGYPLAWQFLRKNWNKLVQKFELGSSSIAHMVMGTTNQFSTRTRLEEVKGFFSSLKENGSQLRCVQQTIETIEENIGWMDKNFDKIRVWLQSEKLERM
MITF act: MITF TRPM1 promoter activation in melanoma cells | SK-MEL-5 TRPM1-promoter luciferase, 24 h; % of positive control, neutral wells = 0 | activation, % at 12.5 µM | 0.75% of 300,000 active;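 active = mean activation of at least 80% with every replicate also reaching 80%; inconclusive = mean reaches 80% but some replicate falls short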;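 also: 0% = neutral control wells and 100% = parthenolide positive control wells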
HIV Env fusion: blocks HIV Env-driven cell-cell fusion | 1.1% of 360,000 active | AID 651610 | HeLa-JRFL Env/CEM21 cell fusion, luciferase | inhibition, % at 12.3 µM;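 active = mean replicate inhibition score of at least 50 and every replicate individually at or above 50; inconclusive = only one of the two criteria met; inactive = mean below 50 and not all replicates reaching 50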;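 also: 0% = plate neutral controls and 100% = maraviroc near 300 nM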
* = called active by the depositor; i = inactive; ? = inconclusive; / = not tested or not shown; [ ] = another dose, or the depositor's remark.

SMILES | Cneo AK release | Wnt bcat act | esBAF inh | ERAP1 inh | MITF act | HIV Env fusion
COc1ccc(OC)c(N=c2oc3c(OC)cccc3cc2C(=O)NCc2ccco2)c1 | -6 | / | 11 | / | 23 | -74
C[C@@H]1CN([C@@H](C)CO)C(=O)c2ccccc2-c2ccccc2CO[C@@H]1CN(C)C(=O)Nc1ccc2c(c1)OCO2 | 0 | / | 2 | 1 | / | 59*[16.7 µM]
FC(F)(F)c1cccc(Nc2cc(-c3ccccc3)nc3ncnn23)c1 | / | -3 | 1 | 4 | / | 7
Cc1cc(NC(=O)c2cccc(Br)c2)n[nH]1 | -6 | 25 | 47* | -3 | 56 | -42
O=C(Nc1ccc(Cl)cn1)Nc1ccccc1Cl | -5 | 17 | 35* | -3 | -8 | -44
O=c1c2ccccc2ncn1CCCOc1ccccc1[N+](=O)[O-] | 1 | 22 | 62* | / | 65 | -69
COc1ccc(C(=O)COC(=O)c2cc(=O)[nH]c3ccccc23)c(OC)c1 | -3 | 26 | / | 0 | 100* | -54
COc1ccc2oc(=O)c(C(=O)N3CCN(c4ccccc4C)CC3)cc2c1 | 0 | 49* | 76* | / | 105* | -52
COc1ccccc1N1CCN(/N=C/C(Cl)=C/c2ccccc2)CC1 | 1 | 45* | / | -3 | / | -30
Cc1noc(C)c1-c1nc(CS(=O)(=O)c2ccc(Cl)cc2)no1 | / | -2 | / | / | 10 | -7
CCOC(=O)c1c(-c2ccccc2)oc2ccc(O)c(CN(C)C)c12 | 0 | -14 | 0 | / | / | 9
Cc1ccc(OCC(=O)Nc2sc3c(c2C#N)CCC3)cc1 | 6 | 12 | 35 | 4 | 111* | /
CCOCC(=O)Nc1nc2ccc(OC)cc2s1 | -1 | / | / | / | ? | /
O=C1S/C(=C\c2cccs2)C(=O)N1c1ccc(O)cc1 | -8 | 44* | 50* | -3 | 98* | -113
COCC(=O)Nc1ccc2c(c1)OC[C@H](C)N(C(=O)c1ccccc1F)C[C@@H](C)[C@@H](OC)CN(C)C2=O | -3 | / | -3 | 4 | / | /
COc1ccc(S(=O)(=O)N2C[C@H](O)COC[C@H]3O[C@H](CC(=O)N[C@H]4CCN(Cc5ccccc5)C4)CC[C@@H]32)cc1 | -2 | / | -1 | / | / | -6[16.7 µM]
CC(=O)c1ccc(NC(=O)Nc2ccc(Cl)cc2)cc1 | / | 17 | 66* | -7 | 125* | /
CN1C(=O)c2cc(NC(=O)C3CCCC3)ccc2OC[C@H]2O[C@@H](CC(=O)O)CC[C@H]21 | / | / | 6 | / | / | /
O=C(Cn1cc(C(=O)c2cccs2)c2ccccc21)NCc1ccc2c(c1)OCO2 | 3 | -1 | 8 | 4 | / | 57*
O=S(=O)(N[C@H]1CC[C@H](CCn2cc(Cc3ccccc3)nn2)O[C@@H]1CO)c1ccccc1F | -2 | / | 2 | 1 | / | /
COc1ccccc1NC(=O)c1cc2cc(Br)ccc2cc1O | / | -1 | / | 0 | 2 | 57*
CC(=O)N[C@H]1CC[C@@H](CCNC(=O)C2CCCC2)O[C@@H]1CO | 0 | / | 7 | 0 | / | 14[16.7 µM]
CC(C)C#Cc1ccc2c(c1)O[C@H](CN(C)C(=O)C1CCC1)[C@@H](C)CN([C@H](C)CO)S2(=O)=O | / | / | / | / | / | 9[16.7 µM]
CN(C(=O)COC(=O)c1cccc(Cl)c1)C1CCS(=O)(=O)C1 (stereo unspecified) | -2 | -1 | 1 | 1 | 7 | /
CO[C@H]1CN(C)C(=O)c2ccc(NC(=O)c3cnccn3)cc2OC[C@H](C)NC[C@@H]1C | / | / | / | -2 | / | /
SMILES | Cneo AK release | Wnt bcat act | esBAF inh | ERAP1 inh | MITF act | HIV Env fusion
Cc1noc(C)c1NC(=O)N(C)C[C@H]1OCCCC[C@@H](C)Oc2ccc(NC(=O)CCC(F)(F)F)cc2C(=O)N([C@@H](C)CO)C[C@@H]1C | 2 | / | 3 | -2 | / | 0[16.7 µM]
NC(=O)C[N+]1(CC#CC(O)(c2ccccc2)c2ccccc2)CCCC1 | / | -1 | -8 | 47* | 2 | 6
COc1ccc2nc(N3C(=O)CNC3=S)sc2c1 | -10 | 54* | / | 0 | / | 31
O=C(NCc1nc2ccccc2[nH]1)C1=C[C@H](c2ccc(Br)cc2)C[C@H](OCCCCO)O1 | -41 | / | / | -1 | / | -1[16.7 µM]
C(=C/c1nccc2c1[nH]c1ccccc12)/c1ccc2c(c1)OCO2 | -1 | 9 | 76* | -3 | 21 | -15
CCOC(=O)CNC(=S)N(Cc1cccs1)C1CCCC1 | / | -13 | / | / | -1 | 15
CC(C)C(=O)Nc1ccc2c(c1)C(=O)N(C)[C@@H]1CC[C@H](CC(=O)NCc3cccc(F)c3)O[C@@H]1CO2 | -4 | / | -2 | / | / | -21[16.7 µM]
COc1ccc(-c2cc3ccc(F)cc3cn2)cc1 | -2 | ? | -6 | -3 | 55 | i
C[C@@H]1CN([C@@H](C)CO)C(=O)c2cccc(NC(=O)c3nc4ccccc4s3)c2O[C@H]1CN(C)S(=O)(=O)c1ccc(F)cc1 | 14 | / | 2 | -2 | / | -54[16.7 µM]
CC(C)OC(=O)CSc1nc2cc3c(cc2cc1C#N)OCO3 | 1 | / | 59* | / | / | -92
OCC1(CCOc2ccccc2)CCN(Cc2ccccc2C(F)(F)F)CC1 | 1 | 41* | -4 | -2 | 3 | -1
C[C@H]1CN([C@@H](C)CO)S(=O)(=O)c2ccc(-c3ccc(F)cc3)cc2O[C@H]1CN(C)Cc1cccc(F)c1 | / | / | -9 | / | / | 62*[16.7 µM]
CS(=O)(=O)Nc1ccc2c(c1)[C@H]1C[C@@H](CC(=O)NCCN3CCCCC3)O[C@@H](CO)[C@H]1O2 | -2 | / | -2 | 2 | / | 67*[16.7 µM]
CCCC#Cc1cnc2c(c1)C(=O)N([C@H](C)CO)C[C@H](C)[C@@H](CN(C)C(=O)C1CCOCC1)O2 | 3 | / | 2 | -3 | / | 9[16.7 µM]
COc1ccccc1CN1CC[C@H]2[C@H](CO)Nc3ccc(C#Cc4ccccc4)cc3[C@H]21 | 115* | / | 2 | -1 | / | /
CC(=O)Nc1cc(-c2ccc(Cl)cc2)[nH]n1 | -4 | -2 | 74* | -1 | 25 | -28
COc1ccc(/C=N/Nc2nccnc2Cl)c(OC)c1 | / | / | / | 7 | 88* | 1
N#CCCN(C(=O)CN1CCN(S(=O)(=O)c2ccc3c(c2)OCCO3)CC1)c1ccc(F)cc1 | 0 | 2 | 2 | -1 | 0 | 2
CCCC(=O)Nc1ccc2c(c1)c1ccccc1n2CC | / | -1 | / | 1 | -6 | 0
Cc1noc(C)c1NC(=O)N(C)C[C@@H]1OCCCC[C@@H](C)Oc2ccc(NS(=O)(=O)c3ccccc3)cc2C(=O)N([C@H](C)CO)C[C@H]1C | 1 | / | 0 | -2 | / | -41[16.7 µM]
COc1ccccc1-c1cn(CC[C@@H]2CC[C@H](NC(=O)NC(C)C)[C@H](CO)O2)nn1 | 4 | / | 3 | 0 | / | -10[16.7 µM]

Screening results: PubChem BioAssay, Broad Institute
